Reference: paper PMC4267294 (RSC advances, 2014)

Assays:
[1] = Stability; assay type: in vitro ADME, bovine; conditions: fluorophore conjugated with a small molecule ligand, 24 h
[2] = In vivo biodistribution and clearance in rodents after intravenous injection; design: species or system CD-1 mice and SD rats; conditions: rodent, 4 h post-injection
How it was run: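 Male CD-1 mice (≈25 g) and male Sprague-Dawley rats (≈250 g) were anaesthetised with ketamine 100 mg/kg plus xylazine 10 mg/kg i.p. They received test compound i.v. (mice 25 nmol, rats 100 nmol) and were imaged 4 h later on the FLARE NIR system (760 nm excitation, 11.0 mW/cm2; 810 ± 20 nm emission). Organ signal-to-background was calculated against surrounding muscle, with ≥3 animals per time point, mean ± s.d.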

[3] = Optical/chemical stability of fluorophores in 100% warm serum; assay type: in vitro ADME, bovine; conditions: 24 h
How it was run: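 Test fluorophores (10 mM DMSO stock, 100 μM working solution) were diluted into 100% FBS buffered with 50 mM HEPES, pH 7.4, and held at 37 °C. Optical stability was followed over time to 24 h by absorbance and fluorescence spectra, under 770 nm laser excitation at 10 mW.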

[4] = 100% FBS supplemented with 50 mM HEPES, pH 7.4; conditions: fetal bovine, 37 °C, up to 24 h

Row | Compound | stable form maintained in warm serum [1] | renal excretion [2] | serum stability [3] | fragment found [4] | not cleaved [4]
1 | CC1(C)C(/C=C/C2=C(c3ccc(CCC(=O)O)cc3)C(=C/C=C3/N(CCC[N+](C)(C)C)c4ccc(S(=O)(=O)O)cc4C3(C)C)/CCC2)=[N+](CCC[N+](C)(C)C)c2ccc(S(=O)(=O)O)cc21 [ZW800-1C] | > 98% | > 80% | > 99% |  | 
2 | Cyclo(Arg-Gly-Asp-D-Tyr-Lys) |  |  |  | hydrolyzed form of cRGD-ZW800-1A, 24 h | >98%, 24 h
